Reference: PMC9366314 (Acta Pharmaceutica Sinica. B, 2022)

What was measured:
92.1 cells [1] = experiment: Clonogenic; type: cell-based; conditions: 1 and 3 μmol/L; 9 days
Method in brief: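 92.1 cells were exposed to test compound for 9 days, and colonies were counted with a colony counter. Data are mean ± SEM, n = 3.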

Gαq/11 [2] = experiment: AngII-induced intracellular Ca2+ release in HEK293-AT1R cells; type: cell-based; conditions: 100 μmol/L
Method in brief: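 HEK293 cells overexpressing AT1R were loaded with Fluo-4 AM at 37 °C for 1 h, then pretreated with test compound for 0.5 h. AngII was added at a range of concentrations to build a dose–response curve. Fluorescence was read at 485/525 nm excitation/emission. Data are mean ± SEM, n = 3.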

[3] = tested on: MP41 cells (GNA11 Q209L mutation); experiment: Cell proliferation inhibition assay; type: cell-based; conditions: MP41, 72 h, read-out: Antiproliferation (IC50, μmol/L) MP41
Method in brief: (§1)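 Uveal melanoma cells were grown in RPMI-1640 with 10% FBS at 37 °C, 5% CO2. They were resuspended at 3 × 10^3 cells/mL, seeded and left overnight. Cells were exposed to a concentration series of test compound for 72 h. CCK-8 was added for 2–4 h and absorbance read at 450 nm. IC50 values were fitted from the curves and reported as mean ± SEM, n = 3.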

MP41 cells [4] = experiment: Clonogenic; type: cell-based; conditions: 1 and 3 μmol/L; 9 days
Method in brief: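 MP41 cells were seeded at 4000 cells/well and left overnight. They were exposed to test compound for 9 days, with medium and compound renewed every three days. Colonies were fixed in 4% paraformaldehyde for 15 min, stained with crystal violet for 0.5 h and counted with a colony counter. Data are mean ± SEM, n = 3.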

MP41 xenograft = MP41 xenograft model; type: in vivo, nude BALB/c nu/nu mice; conditions: 21 days
Method in brief: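 Nude BALB/c nu/nu mice (18–22 g, 6–8 weeks) bearing MP41 xenografts were randomised at n = 6/group. They received vehicle or test compound (5, 15 or 30 mg/kg/day) ip for 21 consecutive days. Body weight and tumour size were recorded every 2 days. Tumours were harvested on day 22 for weighing and H&E staining. Groups were compared by one-way ANOVA.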

phosphorylated ERK = experiment: Western blot of phosphorylated ERK in MP41 xenograft tumor tissues; type: in vivo, mice; conditions: testing dose
Method in brief: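 Cells or xenograft tumour tissue were lysed in RIPA buffer with protease and phosphatase inhibitors. Lysates were cleared at 15,000 rpm, 4 °C for 15 min, and protein was quantified by BCA. Proteins were separated on 8%–12% SDS-PAGE, transferred to PVDF and blocked with 5% BSA. After primary and secondary antibodies, bands were detected by enhanced chemiluminescence.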

Gαq/11 [5] = experiment: IP1 accumulation assay; type: cell-based; conditions: CHO-M1 cells, mean ± SEM (n = 3)
[6] = tested on: 92.1 cells (GNAQ Q209L mutation); experiment: Cell proliferation inhibition assay; type: cell-based; conditions: 72 h, read-out: Antiproliferation (IC50, μmol/L) 92.1
Method in brief: as §1

92.1 cells [7] = experiment: Transwell invasion assay, 92.1; type: cell-based; conditions: 3, 10, and 20 μmol/L
MP41 cells [8] = experiment: Rescue assay, siRNA GNA11 knockdown in MP41 cells; type: cell-based; conditions: 72 h
Method in brief: (§2)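 Cells were transfected with siRNA against GNA11 (MP41) or GNAQ (92.1), or with a matching control siRNA. After 48 h, cells were reseeded at 3000 cells/well and cultured 18–24 h. They were then exposed to test compound for 72 h. CCK-8 was added for 2–4 h and absorbance read at 450 nm. Data are mean ± SEM, n = 3.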

MP41 cells [9] = experiment: Transwell invasion assay, MP41; type: cell-based; conditions: 3, 10, and 20 μmol/L
Method in brief: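 MP41 cells (1 × 10^4/well) were placed in Transwell upper chambers, with RPMI-1640 plus 20% FBS in the lower chamber, and left overnight. Cells were then exposed to test compound for 48 h. Non-migrated cells in the upper chamber were removed. Cells in the lower chamber were stained with crystal violet for 0.5 h and counted by microscope at ×100. Data are mean ± SEM, n = 3.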

MP41 cells [10] = experiment: Cell cycle analysis by flow cytometry, MP41; type: cell-based; conditions: 48 h
Method in brief: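 MP41 cells were seeded at 3 × 10^5 cells/well, left overnight, then exposed to test compound for 48 h. Cells were washed and fixed in 70% ethanol at 4 °C for 12 h. Staining with RNase (100 μg/mL) and PI (50 μg/mL) ran at 37 °C for 0.5 h. Phase distribution was read by flow cytometry. Data are mean ± SEM, n = 3.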

92.1 cells [11] = experiment: Apoptosis assay by flow cytometry, 92.1; type: cell-based
92.1 cells [12] = experiment: Cell cycle analysis by flow cytometry, 92.1; type: cell-based
CHO-M1 cells = experiment: Cytotoxicity on CHO-M1 cells; type: cell-based; conditions: CCK-8
[13] = Pharmacokinetic studies in ICR mice; type: in vivo; conditions: male, mouse, plasma
Method in brief: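 Male ICR mice received test compound at 5 mg/kg iv or 15 mg/kg po. Samples were centrifuged at 6800×g, 2–8 °C for 6 min, stored at −80 °C and quantified by LC–MS/MS.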

phosphorylated YAP = experiment: Western blot of phosphorylated YAP in MP41 xenograft tumor tissues; type: in vivo, mice; conditions: testing dose
Method in brief: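 Nude BALB/c nu/nu mice (18–22 g, 6–8 weeks) bearing MP41 xenografts were randomised (n = 6/group) and dosed ip daily for 21 days (5, 15 or 30 mg/kg/day arms). Tumours were taken on Day 22 and lysed in RIPA with phosphatase and protease inhibitors. Lysates were spun at 15,000 rpm, 4 °C for 15 min, protein quantified by BCA, run on 8–12% SDS-PAGE, transferred to PVDF, blocked in 5% BSA and detected by ECL.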

92.1 cells [14] = experiment: Rescue assay, siRNA GNAQ knockdown in 92.1 cells; type: cell-based; conditions: 10 and 20 μmol/L; 72 h
Method in brief: as §2

## CN1CCC[C@H]1CN1CCn2cc(-c3ccccc3)nc2[C@@H]1CC1CCCCC1 [GQ262]
92.1 cells [1]
  Colony formation of 92.1 cells: obviously blocked the colony formation
Gαq/11 [2]
  Effect on AngII-stimulated Ca2+ release: obviously suppressed the Ca^2+ release
[3]
  IC50: 5.1 ± 0.6 µmol/L
MP41 cells [4]
  Colony formation of MP41 cells: obviously blocked the colony formation
MP41 xenograft; 5 mg/kg/day ip
  Tumor growth inhibition (TGI): 55.2%
MP41 xenograft; 15 mg/kg/day ip
  Tumor growth inhibition (TGI): 82.8%
MP41 xenograft; 30 mg/kg/day ip
  Tumor growth inhibition (TGI): 106.6%
MP41 xenograft; 5, 15, 30 mg/kg/day ip
  Body weight of the mice: did not decline
  Side effects during and after the treatment (H&E staining): did not observe manifest side effects
Phosphorylated ERK
  Phosphorylated ERK expression in tumor tissues: inhibited the phosphorylated ERK
Gαq/11 [5]
  IP1 inhibition at 10 μmol/L: 57.2 ± 1.9%
[6]
  IC50: 10.4 ± 0.1 µmol/L
92.1 cells [7]
  92.1 cell invasion: poor invasion
MP41 cells [8]; 5 and 10 μmol/L
  Antiproliferative activity on MP41 (si#control): remarkable antiproliferative activity
MP41 cells [8]; GNA11 knockdown
  Antiproliferative activity on MP41 (si#GNA11): could not inhibit MP41 cell proliferation
MP41 cells [9]
  MP41 cell invasion: poor invasion
MP41 cells [10]; 3 μmol/L
  Cellular proportion in G0/G1 phase: 78.0%
MP41 cells [10]; 10 μmol/L
  Cellular proportion in G0/G1 phase: 79.4%
92.1 cells [11]; 10 μmol/L
  Apoptotic rate: 9.34%
92.1 cells [11]; 20 μmol/L
  Apoptotic rate: 17.5%
92.1 cells [12]; 10 μmol/L
  Cellular proportion in G0/G1 phase: 77.1%
92.1 cells [12]; 20 μmol/L
  Cellular proportion in G0/G1 phase: 83.5%
CHO-M1 cells; 2 h, 10 and 20 μmol/L
  Cell viability of CHO-M1 cells, 2 h: did not impact the cell viability
CHO-M1 cells; 24 h, up to 20 μmol/L
  Cell viability of CHO-M1 cells, 24 h: did not impact the cell viability
[13]; iv, 5 mg/kg
  AUC: 1620 ± 70 ng·h/mL
  Cmax: 2470 ± 192 ng/mL
  MRT: 1.1 ± 0.1 h
  Tmax: 0.08 h
  Vd: 3.9 ± 0.4 L/kg
  clearance: 50.2 ± 2.1 mL/min/kg
  half-life: 1.8 ± 0.2 h
[13]; po, 15 mg/kg
  AUC: 2900 ± 358 ng·h/mL
  Cmax: 1040 ± 267 ng/mL
  MRT: 3.1 ± 0.7 h
  Tmax: 0.5 ± 0.4 h
  bioavailability: 59.5%
  half-life: 2.4 ± 0.7 h
Phosphorylated YAP
  Phosphorylated YAP expression in tumor tissues: increased the accumulation of phosphorylated YAP
92.1 cells [14]
  Antiproliferative activity on GNAQ knockdown 92.1 cells: no inhibitory effect on proliferation
